Source: ChEMBL document CHEMBL5724801, “EUbOPEN Chemogenomics Library - Multiplex” (2024)
Several values for one entry are separate records, joined by “and”; a condition that tells them apart may be missing. Equal entries are not always repeated.

Tested on: Fibroblast
Test: Multiplex assay against human fibroblast
Format: toxicity, cell-based
How it was run: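 With compound added, live cells were imaged on a CQ1 microscope at 37°C and 5% CO2; staining with Hoechst33342, BioTracker Green Microtubule Cytoskeleton Dye, MitoTracker Red and Annexin V Alexa Fluor 680 had been done at seeding. The CellPathfinder machine-learning gating scheme split cells into Hoechst high-intensity objects or normal cells, normal cells into healthy, pyknosed or fragmented nuclei, and pyknosed cells into mitotic or apoptotic. The tubulin, mitochondrial-mass and membrane-permeability phenotypes are per cents of healthy-nucleus cells.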

[1] = 12 h, 1 µM, compound concentration 1 uM
[2] = 12 h, 10 µM, compound concentration 10 uM
[3] = 24 h, 1 µM, compound concentration 1 uM
[4] = 24 h, 10 µM, compound concentration 10 uM
[5] = 48 h, 1 µM, compound concentration 1 uM
[6] = 48 h, 10 µM, compound concentration 10 uM

SMILES: N#Cc1c(Oc2cccc(OS(=O)(=O)CCCC(F)(F)F)c2)cccc1C(F)(F)F
- Population Apoptotic (%) [1]: 51% and 38%
- Population Fragmented Nuclei (%) [1]: 13% and 27%
- Population Healthy Nuclei (%) [1]: 63% and 48%
- Population Hoechst High Intensity Objects (%) [1]: 2% and 7%
- Population Membrane Permeable-Phenotype (%) [1]: 1% and 9%
- Population Mitochondria Different-Phenotype (%) [1]: 7%
- Population Mitotic Cells (%) [1]: 48% and 61%
- Population Normal (%) [1]: 97% and 92%
- Population Pyknosed Nuclei (%) [1]: 23% and 24%
- Population Tubulin-Different-Phenotype (%) [1]: 38% and 59%
- Total Cell Count [1]: 146 and 148
- Population Apoptotic (%) [2]: 31% and 66%
- Population Fragmented Nuclei (%) [2]: 14% and 42%
- Population Healthy Nuclei (%) [2]: 59% and 22%
- Population Hoechst High Intensity Objects (%) [2]: 6% and 7%
- Population Mitochondria Different-Phenotype (%) [2]: 7% and 3%
- Population Mitotic Cells (%) [2]: 68% and 33%
- Population Normal (%) [2]: 93% and 92%
- Population Pyknosed Nuclei (%) [2]: 26% and 35%
- Population Tubulin-Different-Phenotype (%) [2]: 36% and 75%
- Total Cell Count [2]: 180 and 138
- Population Apoptotic (%) [3]: 50% and 54%
- Population Fragmented Nuclei (%) [3]: 20% and 33%
- Population Healthy Nuclei (%) [3]: 62% and 50%
- Population Hoechst High Intensity Objects (%) [3]: 6% and 3%
- Population Membrane Permeable-Phenotype (%) [3]: 1% and 5%
- Population Mitochondria Different-Phenotype (%) [3]: 4% and 5%
- Population Mitotic Cells (%) [3]: 50% and 45%
- Population Normal (%) [3]: 93% and 96%
- Population Pyknosed Nuclei (%) [3]: 17% and 16%
- Population Tubulin-Different-Phenotype (%) [3]: 45% and 57%
- Total Cell Count [3]: 148 and 147
- Population Apoptotic (%) [4]: 44% and 61%
- Population Healthy Nuclei (%) [4]: 59% and 23%
- Population Hoechst High Intensity Objects (%) [4]: 5% and 8%
- Population Mitochondria Different-Phenotype (%) [4]: 12% and 22%
- Population Mitotic Cells (%) [4]: 55% and 38%
- Population Normal (%) [4]: 94% and 91%
- Population Pyknosed Nuclei (%) [4]: 27% and 36%
- Population Tubulin-Different-Phenotype (%) [4]: 43% and 77%
- Total Cell Count [4]: 174 and 127
- Population Apoptotic (%) [5]: 60% and 38%
- Population Fragmented Nuclei (%) [5]: 18% and 26%
- Population Healthy Nuclei (%) [5]: 66% and 59%
- Population Hoechst High Intensity Objects (%) [5]: 7% and 5%
- Population Mitochondria Different-Phenotype (%) [5]: 5% and 2%
- Population Mitotic Cells (%) [5]: 40% and 61%
- Population Normal (%) [5]: 92% and 94%
- Population Pyknosed Nuclei (%) [5]: 14%
- Population Tubulin-Different-Phenotype (%) [5]: 42% and 56%
- Total Cell Count [5]: 145 and 133
- Population Apoptotic (%) [6]: 52% and 59%
- Population Fragmented Nuclei (%) [6]: 20% and 43%
- Population Healthy Nuclei (%) [6]: 54% and 31%
- Population Hoechst High Intensity Objects (%) [6]: 9% and 2%
- Population Mitochondria Different-Phenotype (%) [6]: 12% and 15%
- Population Mitotic Cells (%) [6]: 47% and 40%
- Population Normal (%) [6]: 90% and 97%
- Population Pyknosed Nuclei (%) [6]: 24% and 25%
- Population Tubulin-Different-Phenotype (%) [6]: 47% and 89%
- Total Cell Count [6]: 172 and 150

SMILES: Nc1nc(-c2ccco2)c2cnn(Cc3ccccc3F)c2n1
- Population Apoptotic (%) [1]: 50% and 45%
- Population Healthy Nuclei (%) [1]: 78% and 50%
- Population Hoechst High Intensity Objects (%) [1]: 0% and 6%
- Population Membrane Permeable-Phenotype (%) [1]: 1% and 2%
- Population Mitochondria Different-Phenotype (%) [1]: 2% and 5%
- Population Mitotic Cells (%) [1]: 50% and 54%
- Population Normal (%) [1]: 99% and 93%
- Population Pyknosed Nuclei (%) [1]: 11% and 17%
- Population Tubulin-Different-Phenotype (%) [1]: 26% and 42%
- Total Cell Count [1]: 189 and 144
- Population Apoptotic (%) [2]: 54% and 47%
- Population Fragmented Nuclei (%) [2]: 16% and 39%
- Population Healthy Nuclei (%) [2]: 61% and 44%
- Population Hoechst High Intensity Objects (%) [2]: 8% and 10%
- Population Membrane Permeable-Phenotype (%) [2]: 0% and 5%
- Population Mitochondria Different-Phenotype (%) [2]: 7% and 13%
- Population Mitotic Cells (%) [2]: 45% and 52%
- Population Normal (%) [2]: 91% and 89%
- Population Pyknosed Nuclei (%) [2]: 21% and 16%
- Population Tubulin-Different-Phenotype (%) [2]: 38% and 51%
- Total Cell Count [2]: 123 and 147
- Population Apoptotic (%) [3]: 50% and 56%
- Population Healthy Nuclei (%) [3]: 82% and 53%
- Population Hoechst High Intensity Objects (%) [3]: 0% and 6%
- Population Membrane Permeable-Phenotype (%) [3]: 0% and 4%
- Population Mitochondria Different-Phenotype (%) [3]: 2% and 5%
- Population Mitotic Cells (%) [3]: 50% and 43%
- Population Normal (%) [3]: 100% and 93%
- Population Pyknosed Nuclei (%) [3]: 7% and 17%
- Population Tubulin-Different-Phenotype (%) [3]: 24% and 37%
- Total Cell Count [3]: 180 and 139
- Population Apoptotic (%) [4]: 70% and 43%
- Population Fragmented Nuclei (%) [4]: 19% and 43%
- Population Healthy Nuclei (%) [4]: 66% and 44%
- Population Hoechst High Intensity Objects (%) [4]: 6% and 8%
- Population Mitochondria Different-Phenotype (%) [4]: 8% and 5%
- Population Mitotic Cells (%) [4]: 29% and 56%
- Population Normal (%) [4]: 93% and 91%
- Population Pyknosed Nuclei (%) [4]: 14% and 11%
- Population Tubulin-Different-Phenotype (%) [4]: 39% and 46%
- Total Cell Count [4]: 127 and 147
- Population Apoptotic (%) [5]: 45% and 57%
- Population Fragmented Nuclei (%) [5]: 16% and 41%
- Population Healthy Nuclei (%) [5]: 77% and 48%
- Population Hoechst High Intensity Objects (%) [5]: 3% and 6%
- Population Membrane Permeable-Phenotype (%) [5]: 2% and 4%
- Population Mitochondria Different-Phenotype (%) [5]: 1% and 9%
- Population Mitotic Cells (%) [5]: 54% and 42%
- Population Normal (%) [5]: 96% and 93%
- Population Pyknosed Nuclei (%) [5]: 6% and 10%
- Population Tubulin-Different-Phenotype (%) [5]: 26% and 37%
- Total Cell Count [5]: 182 and 147
- Population Apoptotic (%) [6]: 80% and 50%
- Population Fragmented Nuclei (%) [6]: 25% and 50%
- Population Healthy Nuclei (%) [6]: 65% and 38%
- Population Hoechst High Intensity Objects (%) [6]: 9% and 5%
- Population Membrane Permeable-Phenotype (%) [6]: 0% and 16%
- Population Mitochondria Different-Phenotype (%) [6]: 10%
- Population Mitotic Cells (%) [6]: 20% and 50%
- Population Normal (%) [6]: 90% and 94%
- Population Pyknosed Nuclei (%) [6]: 9% and 10%
- Population Tubulin-Different-Phenotype (%) [6]: 27% and 51%
- Total Cell Count [6]: 115 and 155
